In ChEMBL document CHEMBL1127543, “Dual angiotensin converting enzyme/thromboxane synthase inhibitors” (J Med Chem, 1994):
Blank lines part the entries; values can stand above or below the molecule they belong to. Active and inactive are the calls of the source. The rule behind the calls is not given here.

What was measured:
[1] = target: T1, Angiotensin-converting enzyme (Oryctolagus cuniculus, UniProt P12822); assay: Tested for 50% inhibition of Angiotensin converting enzyme(ACE) obtained from rabbit lung (in vitro)
T1 sequence (P12822 whole entry): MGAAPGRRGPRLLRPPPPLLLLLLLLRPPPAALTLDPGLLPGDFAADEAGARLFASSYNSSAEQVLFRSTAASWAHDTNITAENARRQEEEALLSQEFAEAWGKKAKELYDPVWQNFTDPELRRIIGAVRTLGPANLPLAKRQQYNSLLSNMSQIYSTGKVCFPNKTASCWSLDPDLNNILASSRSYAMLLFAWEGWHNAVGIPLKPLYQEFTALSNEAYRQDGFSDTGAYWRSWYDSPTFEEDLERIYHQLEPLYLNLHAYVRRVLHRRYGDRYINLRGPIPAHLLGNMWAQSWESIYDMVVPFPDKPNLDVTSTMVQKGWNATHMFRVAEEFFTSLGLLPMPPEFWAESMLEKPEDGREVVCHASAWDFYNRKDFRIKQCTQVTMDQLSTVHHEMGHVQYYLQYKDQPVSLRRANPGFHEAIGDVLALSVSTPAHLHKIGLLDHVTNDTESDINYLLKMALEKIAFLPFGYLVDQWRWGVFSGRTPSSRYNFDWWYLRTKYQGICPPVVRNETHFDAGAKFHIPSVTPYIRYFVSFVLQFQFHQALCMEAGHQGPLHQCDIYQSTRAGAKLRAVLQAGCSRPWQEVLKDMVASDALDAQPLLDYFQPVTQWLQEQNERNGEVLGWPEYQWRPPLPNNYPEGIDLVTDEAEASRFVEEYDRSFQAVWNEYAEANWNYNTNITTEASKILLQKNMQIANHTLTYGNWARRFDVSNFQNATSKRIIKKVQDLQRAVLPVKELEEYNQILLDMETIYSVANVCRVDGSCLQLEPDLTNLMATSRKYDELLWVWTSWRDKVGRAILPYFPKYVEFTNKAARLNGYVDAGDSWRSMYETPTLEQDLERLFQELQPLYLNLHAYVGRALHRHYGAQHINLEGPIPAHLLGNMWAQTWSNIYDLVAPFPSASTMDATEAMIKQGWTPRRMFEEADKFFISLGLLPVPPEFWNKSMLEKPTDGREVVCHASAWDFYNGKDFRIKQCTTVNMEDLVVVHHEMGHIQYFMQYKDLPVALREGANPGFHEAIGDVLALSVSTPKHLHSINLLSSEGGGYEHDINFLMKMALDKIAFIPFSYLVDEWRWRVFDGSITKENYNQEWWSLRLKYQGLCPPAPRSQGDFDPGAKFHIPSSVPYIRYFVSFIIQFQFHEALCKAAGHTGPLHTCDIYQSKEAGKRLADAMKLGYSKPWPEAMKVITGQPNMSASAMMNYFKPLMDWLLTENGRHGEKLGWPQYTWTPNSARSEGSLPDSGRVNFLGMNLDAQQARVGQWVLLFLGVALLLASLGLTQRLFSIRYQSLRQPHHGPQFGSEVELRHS
Summary of the method: (§1)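 ACE was partially purified from rabbit lung and incubated with the synthetic substrate Hip-His-Leu. The hippuric acid product was measured spectrophotometrically. IC50 was read graphically from a range of inhibitor concentrations within the assay's linear range. Each determination was done in duplicate and repeated once.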

[2] = target: T2, Thromboxane-A synthase (Homo sapiens, UniProt P24557); assay: Tested for 50% inhibition of thromboxane synthase (TxS) in human platelets (in vitro)
T2 sequence (P24557 whole entry): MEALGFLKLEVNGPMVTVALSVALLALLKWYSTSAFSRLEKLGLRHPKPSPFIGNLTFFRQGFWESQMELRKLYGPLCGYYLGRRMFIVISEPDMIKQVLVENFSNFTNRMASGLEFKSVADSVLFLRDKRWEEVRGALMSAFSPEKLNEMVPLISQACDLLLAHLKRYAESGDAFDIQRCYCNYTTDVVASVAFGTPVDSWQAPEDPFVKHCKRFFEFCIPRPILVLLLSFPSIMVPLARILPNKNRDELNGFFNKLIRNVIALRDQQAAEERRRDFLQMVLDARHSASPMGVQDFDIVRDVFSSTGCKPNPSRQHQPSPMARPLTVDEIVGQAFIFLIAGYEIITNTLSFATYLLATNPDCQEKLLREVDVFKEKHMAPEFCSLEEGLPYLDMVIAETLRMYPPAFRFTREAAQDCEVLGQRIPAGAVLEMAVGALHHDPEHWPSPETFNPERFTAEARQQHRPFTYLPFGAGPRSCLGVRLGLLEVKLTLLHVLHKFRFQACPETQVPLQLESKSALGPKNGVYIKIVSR
Summary of the method: (§2)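 IC50 was obtained graphically from a range of compound concentrations within the linear range of the assay. Determinations were made in duplicate and repeated once.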

[3] = system: Rattus norvegicus; assay: Tested for percent inhibition of maximum angiotensin I (AI) pressor response in rats on oral administration of 300 mg/kg after 0.5 hr; type: functional
Summary of the method: (§3)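 Conscious catheterized SHR were prepared as for blood pressure recording. At set times after dosing, angiotensin I was injected intraarterially in 0.5 mL. The rise in arterial pressure was recorded and expressed as percent inhibition of the angiotensin I pressor response.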

[4] = system: Rattus norvegicus; assay: Antihypertensive activity was measured in spontaneously hypertensive rat (SHR) by measuring the blood pressure on interarterial administration at dose of 1 mg/kg; Not significant; type: functional, organism-based; design: dose 1 mg/kg; conditions: Artery
Summary of the method: (§4)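 Conscious, fully ambulatory SHR (250–280 g) were fitted with an arterial catheter led through an infusion swivel inside a protective spring. After 24 h recovery from surgery, rats were housed singly. Mean arterial pressure was recorded continuously after dosing over a 6-h period, with later readings up to 24 h. Rats had chow and tap water freely under a 12-h light cycle.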

[5] = system: Rattus norvegicus; assay: Antihypertensive activity was measured in spontaneously hypertensive rat (SHR) by measuring the blood pressure after 24 hours on interarterial administration at dose of 1 mg/kg; Not significant; type: functional, organism-based; design: dose 1 mg/kg; conditions: Artery; summary of the method: as §4
[6] = system: Rattus norvegicus; assay: Antihypertensive activity was measured in spontaneously hypertensive rat (SHR) by measuring the maximum blood pressure when administered orally at dose of 10 mg/kg after 4 hr; type: functional; conditions: route oral; summary of the method: as §4
[7] = system: Rattus norvegicus; assay: Antihypertensive activity was measured in spontaneously hypertensive rat (SHR) by measuring the blood pressure after 24 hours when administered orally at dose of 10 mg/kg; type: functional; conditions: route oral; summary of the method: as §4
[8] = system: Rattus norvegicus; assay: Tested for percent inhibition of maximum angiotensin I (AI) pressor response in rats on oral administration of 300 mg/kg after 2 hr; type: functional; summary of the method: as §3
[9] = target: T1, Angiotensin-converting enzyme; assay: Tested for 50% inhibition of Angiotensin converting enzyme(ACE) obtained from rabbit lung (in vitro); Not active; summary of the method: as §1
[10] = system: Rattus norvegicus; assay: Tested for percent inhibition of maximum angiotensin I (AI) pressor response in rats on oral administration of 300 mg/kg after 6 hr; type: functional; summary of the method: as §3
[11] = system: Rattus norvegicus; assay: Antihypertensive activity was measured in spontaneously hypertensive rat (SHR) by measuring the blood pressure after 24 hours when administered orally at dose of 30 mg/kg; type: functional; conditions: route oral
Summary of the method: (§5)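 Conscious, unrestrained, fully ambulatory SHR (250–280 g) fed normal pellet chow with free access to tap water, on a 12-h light cycle. Oral dosing used a vehicle at 1 mL/kg po. The read-out was the change in mean arterial pressure from control.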

[12] = system: Rattus norvegicus; assay: Antihypertensive activity was measured in spontaneously hypertensive rat (SHR) by measuring the maximum blood pressure when administered orally at dose of 30 mg/kg after 6 h; type: functional; conditions: route oral; summary of the method: as §4
[13] = system: Rattus norvegicus; assay: Tested for percent inhibition of maximum angiotensin I (AI) pressor response in rats on oral administration of 300 mg/kg after 4 hr; type: functional; summary of the method: as §3
[14] = species on record: Rattus norvegicus; conditions: 30 mg/kg
[15] = target: T2, Thromboxane-A synthase; assay: Tested for 50% inhibition of thromboxane synthase (TxS) in human platelets (in vitro); Not active; summary of the method: as §2
[16] = system: Rattus norvegicus; assay: Antihypertensive activity was measured in spontaneously hypertensive rat (SHR) by measuring the maximum blood pressure when administered orally at dose of 30 mg/kg after 4 h; type: functional; conditions: route oral; summary of the method: as §4
[17] = system: Rattus norvegicus; assay: Antihypertensive activity was measured in spontaneously hypertensive rat (SHR) by measuring the blood pressure after 24 hours when administered orally at dose of 5 mg/kg; type: functional; conditions: route oral; summary of the method: as §5
[18] = system: Rattus norvegicus; assay: Antihypertensive activity was measured in spontaneously hypertensive rat (SHR) by measuring the maximum blood pressure when administered orally at dose of 5 mg/kg after 3 h; type: functional; conditions: route oral; summary of the method: as §4

IC50 [1]: 30 nM
IC50 [2]: 20 nM
SMILES: Cc1c(-c2cccnc2)n(CCCCP(=O)(O)OC2CCc3ccccc3N(CC(=O)O)C2=O)c2ccccc12 (stereo unspecified)

IC50 [1]: 6 nM
IC50 [2]: 4 nM
SMILES: Cn1c(-c2cccnc2)c(CCCCCC(=O)NCCCC[C@H](N[C@@H]2CCc3ccccc3N(CC(=O)O)C2=O)C(=O)O)c2cc(Cl)ccc21
inhibition in vivo at 300 mg/kg [3]: 81%
Max delta BP [4]: inactive
Delta blood pressure [5]: inactive

IC50 [1]: 7 nM
SMILES: NCCCC[C@H](N[C@@H]1CCc2ccccc2N(CC(=O)O)C1=O)C(=O)O
Max delta BP [6]: -30 mmHg
Delta blood pressure [7]: -18 mmHg
inhibition in vivo at 300 mg/kg [8]: 70%

IC50 [9]: Not Active
SMILES: Cc1c(-c2cccnc2)n(CCCCCCCC(=O)O)c2ccccc12

IC50 [1]: 10 nM
IC50 [2]: 18 nM
SMILES: CNCCN(CCCC[C@H](N[C@H]1CCc2ccccc2N(CC(=O)[O-])C1=O)C(=O)[O-])C(=O)CCCCCc1c(-c2cccnc2)n(C)c2ccc(Cl)cc12.[Na+].[Na+]
inhibition in vivo at 300 mg/kg [10]: 71%
Delta blood pressure [11]: -20 mmHg
Max delta BP [12]: -39 mmHg

IC50 [1]: 7 nM
IC50 [15]: Not Active
SMILES: O=C(O)CN1C(=O)[C@@H](N[C@@H](CCCCNCCO)C(=O)O)CCc2ccccc21
inhibition in vivo at 300 mg/kg [13]: 84%
Delta blood pressure [14]: inactive
Max delta BP [16]: -28 mmHg

IC50 [15]: Not Active
SMILES: CCOC(=O)C(CCc1ccccc1)NC(C)C(=O)N1CCC[C@H]1C(=O)O (single isomer, unassigned)
Delta blood pressure [17]: -17 mmHg
Max delta BP [18]: -28 mmHg
inhibition in vivo at 300 mg/kg [8]: 100%

IC50 [1]: 20 nM
IC50 [15]: Not Active
SMILES: O=C([O-])CN1C(=O)C(OP(=O)([O-])CCCCc2ccccc2)CCc2ccccc21.[Na+].[Na+] (stereo unspecified)

IC50 [1]: 90 nM
IC50 [2]: 20 nM
SMILES: Cc1c(-c2cccnc2)n(CCCCCCCC(=O)O[C@@H]2C[C@H](N[C@@H](CCc3ccccc3)C(=O)O)C(=O)N(CC(=O)O)c3ccccc32)c2ccccc12

IC50 [9]: Not Active
SMILES: Cn1c(-c2cccnc2)c(CCCCCC(=O)O)c2cc(Cl)ccc21
